Assay results: ChEMBL document CHEMBL5058577, “EUbOPEN Chemogenomics Library 2 (Multiplex)” (2022)

Test system: Fibroblast
Assay: Multiplex assay against human fibroblast
Type: toxicity, cell-based
Summary of the method: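 Phenotypes for tubulin, mitochondrial mass and membrane permeability are expressed as per cents of healthy-nucleus cells. Cells were stained live at seeding with Hoechst33342, BioTracker Green Microtubule Cytoskeleton Dye, MitoTracker Red and Annexin V Alexa Fluor 680, then imaged after compound addition on a CQ1 microscope at 37°C and 5% CO2. Machine-learning gating in CellPathfinder separated Hoechst high-intensity objects from normal cells, divided normal cells by nuclear state (healthy, pyknosed, fragmented) and divided pyknosed cells into mitotic or apoptotic.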

[1] = 12 h, 1 µM, compound concentration 1 uM, replicate 1
[2] = 12 h, 1 µM, compound concentration 1 uM, replicate 2
[3] = 12 h, 10 µM, compound concentration 10 uM, replicate 1
[4] = 12 h, 10 µM, compound concentration 10 uM, replicate 2
[5] = 24 h, 1 µM, compound concentration 1 uM, replicate 1
[6] = 24 h, 1 µM, compound concentration 1 uM, replicate 2
[7] = 24 h, 10 µM, compound concentration 10 uM, replicate 1
[8] = 24 h, 10 µM, compound concentration 10 uM, replicate 2
[9] = 48 h, 1 µM, compound concentration 1 uM, replicate 1
[10] = 48 h, 1 µM, compound concentration 1 uM, replicate 2
[11] = 48 h, 10 µM, compound concentration 10 uM, replicate 1
[12] = 48 h, 10 µM, compound concentration 10 uM, replicate 2

With `CCCCC(=O)N(Cc1ccc(-c2ccccc2-c2nnn[nH]2)cc1)[C@H](C(=O)O)C(C)C` the “Population Apoptotic (%)” value [1] was 45%, the “Population Fragmented Nuclei (%)” value [1] was 9% and the “Population Healthy Nuclei (%)” value [1] was 74%. For the same compound, the “Population Hoechst High Intensity Objects (%)” value [1] was 4%, the “Population Membrane Permeable-Phenotype (%)” value [1] was 0% and the “Population Mitochondria Different-Phenotype (%)” value [1] was 0%. For the same compound, the “Population Mitotic Cells (%)” value [1] was 54%, the “Population Normal (%)” value [1] was 95% and the “Population Pyknosed Nuclei (%)” value [1] was 16%. The “Population Tubulin-Different-Phenotype (%)” value [1] was 20%, the “Total Cell Count” value [1] was 143 and the “Population Apoptotic (%)” value [2] was 44%. The “Population Fragmented Nuclei (%)” value [2] was 21%, the “Population Healthy Nuclei (%)” value [2] was 54% and the “Population Hoechst High Intensity Objects (%)” value [2] was 3%. The “Population Membrane Permeable-Phenotype (%)” value [2] was 8%, the “Population Mitochondria Different-Phenotype (%)” value [2] was 6% and the “Population Mitotic Cells (%)” value [2] was 55%. The “Population Normal (%)” value [2] was 96%, the “Population Pyknosed Nuclei (%)” value [2] was 24% and the “Population Tubulin-Different-Phenotype (%)” value [2] was 36%. The “Total Cell Count” value [2] was 156, the “Population Apoptotic (%)” value [3] was 37% and the “Population Fragmented Nuclei (%)” value [3] was 20%. The “Population Healthy Nuclei (%)” value [3] was 56%, the “Population Hoechst High Intensity Objects (%)” value [3] was 0% and the “Population Membrane Permeable-Phenotype (%)” value [3] was 3%. For the same compound, the “Population Mitochondria Different-Phenotype (%)” value [3] was 3%, the “Population Mitotic Cells (%)” value [3] was 62% and the “Population Normal (%)” value [3] was 100%. The “Population Pyknosed Nuclei (%)” value [3] was 22%, the “Population Tubulin-Different-Phenotype (%)” value [3] was 23% and the “Total Cell Count” value [3] was 106. The “Population Fragmented Nuclei (%)” value [4] was 27%, the “Population Healthy Nuclei (%)” value [4] was 42% and the “Population Hoechst High Intensity Objects (%)” value [4] was 3%. The “Population Membrane Permeable-Phenotype (%)” value [4] was 11%, the “Population Mitochondria Different-Phenotype (%)” value [4] was 11% and the “Population Normal (%)” value [4] was 96%. For the same compound, the “Population Pyknosed Nuclei (%)” value [4] was 29%, the “Population Tubulin-Different-Phenotype (%)” value [4] was 51% and the “Total Cell Count” value [4] was 130. For the same compound, the “Population Apoptotic (%)” value [5] was 66%, the “Population Fragmented Nuclei (%)” value [5] was 15% and the “Population Healthy Nuclei (%)” value [5] was 70%. For the same compound, the “Population Hoechst High Intensity Objects (%)” value [5] was 0%, the “Population Membrane Permeable-Phenotype (%)” value [5] was 1% and the “Population Mitochondria Different-Phenotype (%)” value [5] was 2%. The “Population Mitotic Cells (%)” value [5] was 33%, the “Population Normal (%)” value [5] was 99% and the “Population Pyknosed Nuclei (%)” value [5] was 14%. The “Population Tubulin-Different-Phenotype (%)” value [5] was 17%, the “Total Cell Count” value [5] was 146 and the “Population Apoptotic (%)” value [6] was 38%. For the same compound, the “Population Fragmented Nuclei (%)” value [6] was 21%, the “Population Healthy Nuclei (%)” value [6] was 52% and the “Population Hoechst High Intensity Objects (%)” value [6] was 2%. For the same compound, the “Population Membrane Permeable-Phenotype (%)” value [6] was 2%, the “Population Mitochondria Different-Phenotype (%)” value [6] was 1% and the “Population Mitotic Cells (%)” value [6] was 61%. For the same compound, the “Population Normal (%)” value [6] was 97%, the “Population Pyknosed Nuclei (%)” value [6] was 25% and the “Population Tubulin-Different-Phenotype (%)” value [6] was 25%. The “Total Cell Count” value [6] was 145, the “Population Apoptotic (%)” value [7] was 48% and the “Population Fragmented Nuclei (%)” value [7] was 18%. The “Population Healthy Nuclei (%)” value [7] was 56%, the “Population Hoechst High Intensity Objects (%)” value [7] was 2% and the “Population Membrane Permeable-Phenotype (%)” value [7] was 0%. The “Population Mitochondria Different-Phenotype (%)” value [7] was 1%, the “Population Mitotic Cells (%)” value [7] was 51% and the “Population Normal (%)” value [7] was 97%. For the same compound, the “Population Pyknosed Nuclei (%)” value [7] was 25%, the “Population Tubulin-Different-Phenotype (%)” value [7] was 31% and the “Total Cell Count” value [7] was 110. For the same compound, the “Population Apoptotic (%)” value [8] was 35%, the “Population Fragmented Nuclei (%)” value [8] was 25% and the “Population Healthy Nuclei (%)” value [8] was 44%. The “Population Hoechst High Intensity Objects (%)” value [8] was 4%, the “Population Membrane Permeable-Phenotype (%)” value [8] was 9% and the “Population Mitochondria Different-Phenotype (%)” value [8] was 10%. The “Population Mitotic Cells (%)” value [8] was 64%, the “Population Normal (%)” value [8] was 95% and the “Population Pyknosed Nuclei (%)” value [8] was 29%. For the same compound, the “Population Tubulin-Different-Phenotype (%)” value [8] was 65%, the “Total Cell Count” value [8] was 130 and the “Population Apoptotic (%)” value [9] was 80%. The “Population Fragmented Nuclei (%)” value [9] was 18%, the “Population Healthy Nuclei (%)” value [9] was 71% and the “Population Hoechst High Intensity Objects (%)” value [9] was 6%. For the same compound, the “Population Membrane Permeable-Phenotype (%)” value [9] was 0%, the “Population Mitochondria Different-Phenotype (%)” value [9] was 1% and the “Population Mitotic Cells (%)” value [9] was 20%. The “Population Normal (%)” value [9] was 93%, the “Population Pyknosed Nuclei (%)” value [9] was 10% and the “Population Tubulin-Different-Phenotype (%)” value [9] was 17%. The “Total Cell Count” value [9] was 153, the “Population Apoptotic (%)” value [10] was 40% and the “Population Fragmented Nuclei (%)” value [10] was 27%. The “Population Healthy Nuclei (%)” value [10] was 51%, the “Population Hoechst High Intensity Objects (%)” value [10] was 3% and the “Population Membrane Permeable-Phenotype (%)” value [10] was 1%. For the same compound, the “Population Mitochondria Different-Phenotype (%)” value [10] was 3%, the “Population Mitotic Cells (%)” value [10] was 59% and the “Population Normal (%)” value [10] was 96%. For the same compound, the “Population Pyknosed Nuclei (%)” value [10] was 21%, the “Population Tubulin-Different-Phenotype (%)” value [10] was 33% and the “Total Cell Count” value [10] was 155. For the same compound, the “Population Apoptotic (%)” value [11] was 64%, the “Population Fragmented Nuclei (%)” value [11] was 28% and the “Population Healthy Nuclei (%)” value [11] was 56%. The “Population Hoechst High Intensity Objects (%)” value [11] was 4%, the “Population Membrane Permeable-Phenotype (%)” value [11] was 0% and the “Population Mitochondria Different-Phenotype (%)” value [11] was 5%. For the same compound, the “Population Mitotic Cells (%)” value [11] was 35%, the “Population Normal (%)” value [11] was 95% and the “Population Pyknosed Nuclei (%)” value [11] was 15%. For the same compound, the “Population Tubulin-Different-Phenotype (%)” value [11] was 30%, the “Total Cell Count” value [11] was 112 and the “Population Apoptotic (%)” value [12] was 57%. For the same compound, the “Population Fragmented Nuclei (%)” value [12] was 39%, the “Population Healthy Nuclei (%)” value [12] was 39% and the “Population Membrane Permeable-Phenotype (%)” value [12] was 7%. The “Population Mitotic Cells (%)” value [12] was 42%, the “Population Pyknosed Nuclei (%)” value [12] was 20% and the “Population Tubulin-Different-Phenotype (%)” value [12] was 69%. For the same compound, the “Total Cell Count” value [12] was 141.
